These results are taken from ChEMBL document CHEMBL1949632, “Discovery of potent and liver-selective stearoyl-CoA desaturase (SCD) inhibitors in an acyclic linker series” (Bioorg Med Chem Lett, 2012).

Data set [1] has as its target T1, Stearoyl-CoA desaturase (Homo sapiens, UniProt O00767).
T1 sequence (O00767 whole entry): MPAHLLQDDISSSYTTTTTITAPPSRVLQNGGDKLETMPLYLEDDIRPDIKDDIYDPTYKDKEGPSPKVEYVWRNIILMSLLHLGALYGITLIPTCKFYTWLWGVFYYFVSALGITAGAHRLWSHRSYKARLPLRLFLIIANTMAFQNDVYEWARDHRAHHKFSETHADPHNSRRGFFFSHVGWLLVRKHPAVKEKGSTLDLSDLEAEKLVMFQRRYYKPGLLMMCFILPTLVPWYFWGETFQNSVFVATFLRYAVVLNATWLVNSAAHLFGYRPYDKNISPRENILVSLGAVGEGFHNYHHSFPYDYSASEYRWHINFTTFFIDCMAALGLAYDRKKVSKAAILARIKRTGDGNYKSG
Put plainly: Inhibition of SCD1 in OATP-deficient human HepG2 cells by whole cell assay. In kind it is cell-based.

Data set [2] has as its target T2, Acyl-CoA desaturase 1 (Rattus norvegicus, UniProt P07308).
T2 sequence (P07308 whole entry): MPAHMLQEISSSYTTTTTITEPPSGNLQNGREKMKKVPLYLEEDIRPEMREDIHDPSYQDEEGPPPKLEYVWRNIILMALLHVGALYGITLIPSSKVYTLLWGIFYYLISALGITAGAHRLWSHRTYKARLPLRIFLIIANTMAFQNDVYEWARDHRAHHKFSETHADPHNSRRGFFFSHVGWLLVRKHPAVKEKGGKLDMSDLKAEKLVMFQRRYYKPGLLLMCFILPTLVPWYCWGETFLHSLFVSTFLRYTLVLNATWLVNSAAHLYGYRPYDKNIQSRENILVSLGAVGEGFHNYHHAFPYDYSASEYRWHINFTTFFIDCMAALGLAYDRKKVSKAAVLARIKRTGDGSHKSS
Description: Inhibition of rat liver microsome SCD1. The method in brief:
(§1)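 IC50s are the average of at least two independent titrations.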

The nature of data set [3]: Stability in rat hepatocytes assessed as compound remaining after 2 hrs. In kind it is ADME, cell-based, Hepatocyte. As to conditions: read-out: Stability. The method in brief:
(§2)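 Fresh mouse or rat hepatocytes, 2 million cells/mL in Krebs-Henseleit buffer, incubated at 37 °C for 2 h under 95% O2/5% CO2. Parent compound remaining measured.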

Data set [4] has as its target Acyl-CoA (8-3)-desaturase (Homo sapiens, UniProt O60427). Put plainly: Inhibition of delta-5 desaturase expressed in HepG2 cells. It is filed as cell-based.
Data set [5] deals with T2, Acyl-CoA desaturase 1. Description: Inhibition of SCD1 in rat hepatocytes expressing OATP. It is filed as cell-based, Hepatocyte. The method in brief: as §1
Data set [6] is described as follows: AUC (0 to 6 hrs) in C57BL/6 mouse at 10 mg/kg, po. Set-up: time < 6 hr, dose 10 mg/kg, route oral. It is filed as ADME, organism-based, C57BL6. As to conditions: plasma. In short, it runs like this: (§3)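 C57BL6 mice dosed orally at 10 mg/kg in 0.5% methocel; plasma PK followed over 0–6 h, giving oral bioavailability (F) and AUC0–6h.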
A short description of data set [7]: Oral bioavailability in C57BL/6 mouse at 10 mg/kg. In kind it is ADME, organism-based, C57BL6. As to conditions: in vivo. The method in brief:
as §3

The target in data set [8] is Acyl-CoA desaturase 1 (Mus musculus) (UniProt P13516). Description: Inhibition of SCD1 in mouse SCD1 enzyme assay.
The subject of data set [9] is Mus musculus. Put plainly: Inhibition of SCD1 in mouse liver assessed as reduction in conversion of [14C]stearic acid to [14C]oleic acid at 60 mg/kg, po measured after 3 hrs. It is filed as functional. The method in brief: (§4)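 Mouse liver pharmacodynamic model. Mice (n = 5) on high-carbohydrate diet, dosed orally; [1-14C]-stearic acid tracer given intravenously. Liver lipid 14C-oleic/14C-stearic ratio (SCD activity index) and liver drug concentration determined 3 h post dose. % inhibition is relative to vehicle-treated animals.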

Data set [10] can be described thus: Stability in mouse hepatocytes assessed as compound remaining after 2 hrs. It is filed as ADME, cell-based, Hepatocyte. As to conditions: read-out: Stability. The method in brief:
as §2

In data set [11] the target is T1, Stearoyl-CoA desaturase. Put plainly: Inhibition of human SCD1.
The target of a further data set is T3, Acyl-CoA 6-desaturase (Homo sapiens, UniProt O95864).
T3 sequence (O95864 whole entry): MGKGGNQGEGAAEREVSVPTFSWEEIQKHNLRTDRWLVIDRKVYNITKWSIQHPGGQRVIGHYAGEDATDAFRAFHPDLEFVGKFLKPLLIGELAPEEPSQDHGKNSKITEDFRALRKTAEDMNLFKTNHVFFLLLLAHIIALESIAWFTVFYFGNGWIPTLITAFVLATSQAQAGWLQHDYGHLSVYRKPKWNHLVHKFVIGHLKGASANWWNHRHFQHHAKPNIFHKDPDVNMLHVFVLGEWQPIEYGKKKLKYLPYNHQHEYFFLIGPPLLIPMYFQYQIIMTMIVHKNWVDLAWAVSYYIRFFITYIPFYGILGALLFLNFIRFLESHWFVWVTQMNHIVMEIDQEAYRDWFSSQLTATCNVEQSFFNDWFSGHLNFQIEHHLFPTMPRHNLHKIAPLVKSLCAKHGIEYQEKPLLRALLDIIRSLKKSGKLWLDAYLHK
Description: Inhibition of delta-6 desaturase expressed in HepG2 cells. It is filed as cell-based.

A short description of data set [12]: Drug uptake in mouse liver at 10 mg/kg, po after 6 hrs. In kind it is ADME, organism-based. Details: dose 10 mg/kg, route oral. As to conditions: read-out: Drug uptake. In short, it runs like this:
(§5)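 Tissue distribution study. Mice (n = 2) given 10 mg/kg orally; liver, plasma, shaved skin and Harderian gland concentrations measured 6 h post dose.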

Data set [13] can be described thus: Drug uptake in mouse liver at 60 mg/kg, po measured after 3 hrs. It is filed as ADME, organism-based. Details: dose 60 mg/kg, route oral. As to conditions: read-out: Drug uptake. In short, it runs like this:
as §4

Data set [14] in a line: Drug uptake in mouse shaved skin at 10 mg/kg, po after 6 hrs. In kind it is ADME, organism-based, Zone of skin. Details: dose 10 mg/kg, route oral. As to conditions: read-out: Drug uptake. In short, it runs like this: as §5
Data set [15] relates to Mus musculus. Description: Inhibition of SCD1 in mouse liver assessed as reduction in conversion of [14C]stearic acid to [14C]oleic acid at 2 mg/kg, po measured after 3 hrs. It is filed as functional. The method in brief: as §4
Data set [16] can be described thus: Drug uptake in mouse liver at 10 mg/kg, po after 3 hrs. In kind it is ADME, organism-based. Details: dose 10 mg/kg, route oral. As to conditions: read-out: Drug uptake. The method in brief:
as §4

A short description of data set [17]: Drug uptake in mouse plasma at 10 mg/kg, po after 6 hrs. It is filed as ADME, organism-based. Set-up: dose 10 mg/kg, route oral. The method in brief:
as §5

The subject of data set [18] is Mus musculus. Description: Inhibition of SCD1 in mouse liver assessed as reduction in conversion of [14C]stearic acid to [14C]oleic acid after at 10 mg/kg, po after 3 hrs. In kind it is functional. The method in brief: as §4
Data set [19] can be described thus: Drug uptake in mouse harderian glands at 10 mg/kg, po after 6 hrs. As to conditions: read-out: Drug uptake. It is filed as ADME, organism-based, Harderian gland. Set-up: dose 10 mg/kg, route oral. In short, it runs like this:
as §5

Data set [20] in a line: Drug uptake in mouse liver at 2 mg/kg, po measured after 3 hrs. Details: dose 2 mg/kg, route oral. As to conditions: read-out: Drug uptake. It is filed as ADME, organism-based. The method in brief:
as §4

Data set [21] relates to Mus musculus. Description: Inhibition of SCD1 in mouse liver assessed as reduction in conversion of [14C]stearic acid to [14C]oleic acid after at 0.4 mg/kg, po after 3 hrs. In kind it is functional. In short, it runs like this: as §4
Data set [22] in a line: Drug uptake in mouse liver at 0.4 mg/kg, po after 3 hrs. It is filed as ADME, organism-based. Set-up: dose 0.4 mg/kg, route oral. As to conditions: read-out: Drug uptake. In short, it runs like this: as §4

Chain of Acyl-CoA (8-3)-desaturase (O60427 whole entry): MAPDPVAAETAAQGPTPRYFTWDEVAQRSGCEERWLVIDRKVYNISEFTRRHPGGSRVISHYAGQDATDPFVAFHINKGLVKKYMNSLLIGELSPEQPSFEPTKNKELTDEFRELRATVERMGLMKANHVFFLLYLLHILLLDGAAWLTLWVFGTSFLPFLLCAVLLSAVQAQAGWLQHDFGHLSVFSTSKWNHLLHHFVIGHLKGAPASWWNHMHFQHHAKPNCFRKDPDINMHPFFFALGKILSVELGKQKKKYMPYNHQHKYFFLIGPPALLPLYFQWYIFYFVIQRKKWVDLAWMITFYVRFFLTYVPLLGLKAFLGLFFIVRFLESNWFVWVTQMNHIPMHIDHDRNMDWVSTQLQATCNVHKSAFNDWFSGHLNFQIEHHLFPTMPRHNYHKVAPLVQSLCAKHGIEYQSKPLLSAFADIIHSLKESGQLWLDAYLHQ

As for `O=C(O)Cn1nnc(-c2cc(OCCOc3cc(F)ccc3Br)no2)n1`, the IC50 was over 40000 nM against Stearoyl-CoA desaturase [1] and 226 nM against Acyl-CoA desaturase 1 [2].

Turning to `O=C(O)Cn1nnc(-c2cc(OCCCOc3cc(F)ccc3Br)no2)n1`, the values for the remaining at 2 h in data set [3] and in [10] were 55% and 75%, respectively. In addition, the IC50 in [4] was over 20000 nM; at Acyl-CoA desaturase 1 [5] it was 213 nM; on Stearoyl-CoA desaturase [1] it was 7740 nM; in [8], 10 nM; against Stearoyl-CoA desaturase [11] it was 41 nM; against Acyl-CoA 6-desaturase, over 20000 nM. 13 nM corresponded to half-maximal inhibition on Acyl-CoA desaturase 1 [2] (IC50). The AUC(0-t) at 6 h in [6] stood at 1 µM·h. Further, the bioavailability in [7] amounted to 10%. Moreover, the inhibition in vivo at 60 mg/kg in the data set with Mus musculus [9] was determined as 85%. Moreover, the concentration at 6 h in data set [12] turned out to be 230 nM. The concentration at 3 h in [13] stood at 7800 nM.

In the case of `O=C(O)Cn1nnc(-c2cc(OCCCCOc3cc(F)ccc3Br)no2)n1`, the IC50 against Stearoyl-CoA desaturase [1] was over 40000 nM; at Acyl-CoA desaturase 1 [2] it was 248 nM.

Regarding `O=C(O)Cn1nnc(-c2cc(OCCOCc3cc(F)ccc3Br)no2)n1`, the IC50 at Stearoyl-CoA desaturase [1] is over 100000 nM; against Acyl-CoA desaturase 1 [2], 305 nM.

In the case of `O=C(O)Cn1nnc(-c2nnc(OCCCOc3cc(F)ccc3Br)s2)n1`, the IC50 against Stearoyl-CoA desaturase [1] is over 60000 nM; against Acyl-CoA desaturase 1 [2] it was 26 nM.

As to `O=C(O)Cn1nnc(-c2cnc(OCCCOc3cc(F)ccc3Br)s2)n1`, the remaining at 2 h in data set [3] is 94%. In addition, the concentration at 6 h was found to be 240 nM in data set [14], 1080 nM in data set [17], 590 nM in [19] and 8070 nM in data set [12]. The inhibition in vivo at 2 mg/kg with Mus musculus [15] is 49%. The IC50 against Acyl-CoA desaturase 1 [5] was determined as 176 nM; at Stearoyl-CoA desaturase [1], 3870 nM; on Acyl-CoA desaturase 1 [2], 5 nM. Moreover, the AUC(0-t) at 6 h in data set [6] stood at 11.4 µM·h. In addition, the concentration at 3 h in [16] was 28600 nM; in data set [20] it was 7600 nM. Also, in data set [7], the bioavailability is 32%. Further, in the data set with Mus musculus [18], the inhibition in vivo at 10 mg/kg came out at 79%.

Turning to `O=C(O)Cn1nnc(-c2cnc(OCCCOc3cc(OC(F)(F)F)ccc3Br)s2)n1`, the concentration at 6 h turned out to be 300 nM in data set [14], 770 nM in [17], 1850 nM in data set [19] and 13700 nM in [12]. For the same molecule, the inhibition in vivo at 2 mg/kg in the data set on Mus musculus [15] stood at 81%. For the same molecule, the IC50 on Acyl-CoA desaturase 1 [5] turned out to be 91 nM; at Stearoyl-CoA desaturase [1], 969 nM; against Acyl-CoA desaturase 1 [2], 2 nM. Besides, the figures for the concentration at 3 h in [16] and in [20] were 18300 nM and 4200 nM, respectively. The inhibition in vivo at 10 mg/kg with Mus musculus [18] came to 91%.

For the molecule `Cc1nc(OCCCOc2cc(F)ccc2Br)sc1-c1nnn(CC(=O)O)n1`, the figures for the IC50 at Acyl-CoA desaturase 1 [5], on Stearoyl-CoA desaturase [1] and on Acyl-CoA desaturase 1 [2] were 945 nM, 20500 nM and 22 nM, respectively.

`O=C(O)Cn1nnc(-c2cc(N3CCC(Oc4cc(F)ccc4Br)CC3)no2)n1` [MK-8245]: the concentration at 6 h in data set [14] was 70 nM; in [17], 30 nM; in data set [19] it was 130 nM; in data set [12], 2700 nM. Also, in the data set on Mus musculus [15], the inhibition in vivo at 2 mg/kg worked out at 89%. Moreover, the inhibition in vivo at 0.4 mg/kg in the data set on Mus musculus [21] was 49%. Moreover, the values for the concentration at 3 h in data set [20] and in data set [22] were 4900 nM and 1600 nM, respectively.
